Converted amounts (≈) assume the structure as drawn.
What was measured:
[1] = test system: Mycobacterium tuberculosis; assay: Antimycobacterial activity against Mycobacterium tuberculosis H37Rv after 4 days by MABA assay; type: functional; conditions: 96 h
Staphylococcus aureus = assay: Antimicrobial activity against Staphylococcus aureus ATCC 29213 by broth microdilution method; type: functional
Method in brief: (§1)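 Broth microdilution in cation-adjusted Mueller-Hinton broth against the QC strain, following the standard method for inoculum preparation and incubation. Samples were serially diluted twofold from 16 to 0.125, in triplicate, with DMSO as solvent and diluent. A gentamicin accuracy control was made up in water and diluted in broth. MIC was the lowest concentration giving complete growth inhibition, read by eye.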

Escherichia coli = assay: Antimicrobial activity against Escherichia coli ATCC 25922 by broth microdilution method; type: functional; method in brief: as §1
[2] = test system: Mycobacterium tuberculosis; assay: Antimycobacterial activity against Mycobacterium tuberculosis H37Rv at 128 uM after 4 days by MABA assay; type: functional
Vero [3] = assay: Cytotoxicity against african green monkey Vero cells; type: ADME, cell-based; conditions: Chlorocebus sabaeus
[4] = Selectivity index, ratio of EC50 for african green monkey VERO cells to MIC for Mycobacterium tuberculosis H37Rv; type: functional
Vero [5] = assay: Cytotoxicity against african green monkey Vero cells at 128 uM; type: cell-based; conditions: chlorocebus sabaeus
[6] = test system: Mycobacterium tuberculosis; assay: Antimycobacterial activity against Mycobacterium tuberculosis H37Rv transfected with pFPCA-luxAB grown under anaerobic condition for 10 days followed by 24 hrs incubation under aerobic condition by LORA assay; type: functional
[7] = test system: Mycobacterium tuberculosis; assay: Antimycobacterial activity against Mycobacterium tuberculosis H37Rv transfected with pFPCA-luxAB at 128 uM with pFPCA-luxAB grown under anaerobic condition for 10 days followed by 24 hrs incubation under aerobic condition by LORA assay; type: functional
[8] = test system: Mycobacterium tuberculosis; assay: Antimycobacterial activity against Mycobacterium tuberculosis H37Rv at 21 uM after 4 days by MABA assay; type: functional; conditions: 96 h

For `COc1ccc(Cn2ccc3c(-c4ccco4)ncnc32)cc1`, the MIC [1] was 0.16 µM (≈ 0.0489 µg/mL).
Work on `COc1ccc(Cn2ccc3c(-c4ccco4)nc(Cl)nc32)cc1` yielded an MIC [1] of 0.08 µM (≈ 0.0272 µg/mL).
With `COc1ccc(Cn2cnc3c(-c4ccco4)ccnc32)cc1` the MIC [1] was 63 µM (≈ 19.2 µg/mL), the MIC (Staphylococcus aureus) was greater than 16 µg/mL and the MIC (Escherichia coli) was greater than 16 µg/mL.
In the case of `COc1ccc(Cn2cnc3c(-c4ccco4)cc(Cl)nc32)cc1`, the MIC [1] is reported as greater than 128 µM, the MIC (Staphylococcus aureus) is reported as greater than 16 µg/mL and the MIC (Escherichia coli) is reported as greater than 16 µg/mL. It also gave an Activity [2] of 37%.
`COc1ccc(Cn2cnc3c(-c4ccco4)nccc32)cc1` showed an MIC [1] of 0.84 µM (≈ 0.256 µg/mL), an IC50 (Vero [3]) greater than 128 µM and an MIC (Staphylococcus aureus) greater than 16 µg/mL. For the same compound, the MIC (Escherichia coli) was greater than 16 µg/mL, the “Selectivity Index” value [4] was greater than 150 and the Activity (Vero [5]) was 0%. It also gave an MIC [6] of 80 µM (≈ 24.4 µg/mL).
Compound `COc1ccc(Cn2cnc3c(-c4ccco4)nc(Cl)cc32)cc1` has an MIC [1] of 0.16 µM (≈ 0.0544 µg/mL), an IC50 (Vero [3]) greater than 128 µM and an MIC (Staphylococcus aureus) greater than 16 µg/mL. The MIC (Escherichia coli) was greater than 16 µg/mL, the “Selectivity Index” value [4] was greater than 800 and the Activity (Vero [5]) was 30%. It also gave an MIC [6] of 48 µM (≈ 16.3 µg/mL).
With `COc1ccc(Cn2ccc3c(-c4ccco4)ccnc32)cc1` the MIC [1] was 44 µM (≈ 13.4 µg/mL), the MIC (Staphylococcus aureus) was greater than 16 µg/mL and the MIC (Escherichia coli) was greater than 16 µg/mL.
For `COc1ccc(Cn2ccc3c(-c4ccco4)cc(Cl)nc32)cc1`, the MIC [1] was greater than 128 µM, the MIC (Staphylococcus aureus) was greater than 16 µg/mL and the MIC (Escherichia coli) was greater than 16 µg/mL. The Activity [2] was 86%.
For `COc1ccc(Cn2ccc3c(-c4ccco4)nccc32)cc1`, the MIC [1] was 1.4 µM (≈ 0.426 µg/mL), the IC50 (Vero [3]) was 12 µM and the MIC (Staphylococcus aureus) was greater than 16 µg/mL. For the same compound, the MIC (Escherichia coli) was greater than 16 µg/mL, the “Selectivity Index” value [4] was 8.6 and the MIC [6] was 28 µM (≈ 8.52 µg/mL).
Work on `COc1ccc(Cn2ccc3c(-c4ccco4)nc(Cl)cc32)cc1` yielded an MIC [1] of 0.09 µM (≈ 0.0305 µg/mL), an IC50 (Vero [3]) of 58 µM and an Activity [7] of 53%. The MIC (Staphylococcus aureus) was greater than 16 µg/mL, the MIC (Escherichia coli) was greater than 16 µg/mL and the “Selectivity Index” value [4] was 644. It also gave an MIC [6] greater than 128 µM.
`COc1ccc(Cn2cnc3c(-c4ccco4)cccc32)cc1` gave an MIC [1] of 29 µM (≈ 8.83 µg/mL), an MIC (Staphylococcus aureus) greater than 16 µg/mL and an MIC (Escherichia coli) greater than 16 µg/mL.
`COc1ccc(Cn2ccc3c(-c4ccco4)cccc32)cc1` showed an MIC [1] greater than 21 µM, an inhibition at 21 µM [8] of 0% and an MIC (Staphylococcus aureus) greater than 16 µg/mL. The MIC (Escherichia coli) was greater than 16 µg/mL.
With `COc1ccc(Cn2cnc3c(-c4ccco4)ncnc32)cc1` the MIC [1] was 2.1 µM (≈ 0.643 µg/mL).
For `COc1ccc(Cn2cnc3c(-c4ccco4)nc(Cl)nc32)cc1`, the MIC [1] was 0.36 µM (≈ 0.123 µg/mL).
`NNC(=O)c1ccncc1` [ISONIAZID] gave an MIC [1] of 0.28 µM (≈ 0.0384 µg/mL) and an MIC [6] greater than 128 µM.
`O=[N+]([O-])c1cn2c(n1)OC[C@@H](OCc1ccc(OC(F)(F)F)cc1)C2` [PRETOMANID] showed an MIC [1] of 0.44 µM (≈ 0.158 µg/mL) and an MIC [6] of 3.11 µM (≈ 1.12 µg/mL).
In the case of `CO[C@H]1/C=C/O[C@@]2(C)Oc3c(C)c(O)c4c(O)c(c(/C=N/N5CCN(C)CC5)c(O)c4c3C2=O)NC(=O)/C(C)=C\C=C\[C@H](C)[C@H](O)[C@@H](C)[C@@H](O)[C@@H](C)[C@H](OC(C)=O)[C@@H]1C` [RIFAMPIN], the MIC [1] is reported as 0.09 µM (≈ 0.0741 µg/mL) and the MIC [6] is reported as 0.97 µM (≈ 0.798 µg/mL).

Reference: ChEMBL document CHEMBL1811771, “Synthesis and antimycobacterial activities of non-purine analogs of 6-aryl-9-benzylpurines: Imidazopyridines, pyrrolopyridines, benzimidazoles, and indoles” (Bioorg Med Chem, 2011)
